Reference: PubChem BioAssay AID588823 (The Scripps Research Institute Molecular Screening Center, 2011)
Active and inactive are the calls of the source.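 Rule for the calls: active = at least 50% inhibition of the target enzyme pPAFAH in mouse brain after oral dosing, with fewer than two other serine hydrolases also hit; inactive = weaker pPAFAH inhibition or two or more other hydrolases hit.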

Columns and labels:
Assay in all cases: pPAFAH inhibition after oral dosing in mice, late-stage follow-up, in vivo study, fluorescence, gel-based ABPP, mouse (AID 588823)
CES1 = settings: mouse brain membrane proteome, stronger effect = higher value, dose or concentration not given here
In short: (§1)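 Evaluation – percent inhibition from band integrated optical density versus vehicle, background-corrected · Material – wild-type mouse brain membrane fraction · Controls – vehicle-dosed mice high, blank gel background low · Compound – single oral 50 mg/kg dose, PEG300 vehicle · Detection – in-gel fluorescence scanning after SDS-PAGE separation · Schedule – 4 h dosing, 30 min probe labelling at 37 °C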

Anti-targets = settings: mouse brain membrane proteome, FP-Rh probe
In short: as §1

pPAFAH = settings: mouse brain membrane proteome, stronger effect = higher value, dose or concentration not given here
In short: as §1

## Cc1cc(N2CCN(C(=O)Oc3ccc(-c4ccccc4)cn3)CC2)c2ccccc2n1
CES1
  inhibition: 90%
Anti-targets
  outcome: inactive
Anti-targets; number of FP-Rh anti-targets, stronger effect = lower value
  anti-target count: 0
pPAFAH
  inhibition: 95.5%
